Measurements taken from ChEMBL document CHEMBL2321795, “Solubility-driven optimization of (pyridin-3-yl) benzoxazinyl-oxazolidinones leading to a promising antibacterial agent” (J Med Chem, 2013).
Values after ≈ are worked out from the molar mass of the structure shown.

How the values were obtained:
[1] = Cmax in Sprague-Dawley rat at 10 mg/kg, po by LC-MS analysis; format: ADME, organism-based; set-up: dose 10 mg/kg, route oral; conditions: in vivo
In short: (§1)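 Rats were dosed orally or by intravenous injection. For prodrugs, all parameters were based on the active parent antibacterial detected in plasma, and each prodrug dose was also given as an equivalent parent dose. Parameters were Cmax, Tmax, elimination T1/2, AUC from the concentration–time curve, clearance and oral bioavailability F.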

[2] = system: Enterococcus faecium; experiment: Antibacterial activity against linezolid-resistant Enterococcus faecium after 16 hrs by NCCLS agar dilution method; format: functional
In short: (§2)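 Agar dilution MIC. Stocks were 320 μg/mL in 50% aqueous DMSO, 2-fold serially diluted in sterile water, then diluted 10-fold into Mueller–Hinton agar to give 16–0.03125 μg/mL final. Organisms were grown in MH broth at 35 °C for 8 h and adjusted to 0.5 McFarland. They were spotted onto drug-containing plates with a multipoint inoculator and incubated at 35 °C for 16 h. Linezolid was the positive control.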

[3] = system: Enterococcus faecalis; experiment: Antibacterial activity against linezolid-resistant Enterococcus faecalis after 16 hrs by NCCLS agar dilution method; format: functional; in short: as §2
[4] = system: Staphylococcus epidermidis; experiment: Antibacterial activity against linezolid-resistant Staphylococcus epidermidis after 16 hrs by NCCLS agar dilution method; format: functional; in short: as §2
[5] = system: Staphylococcus aureus; experiment: Antibacterial activity against linezolid-resistant Staphylococcus aureus after 16 hrs by NCCLS agar dilution method; format: functional; in short: as §2
[6] = system: Staphylococcus aureus; experiment: Antibacterial activity against Staphylococcus aureus ATCC 29213 after 16 hrs by NCCLS agar dilution method; format: functional; conditions: ATCC 29213, 16 h; in short: as §2
[7] = system: Enterococcus faecalis; experiment: Antibacterial activity against Enterococcus faecalis after 16 hrs by NCCLS agar dilution method; format: functional
In short: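 Agar dilution MIC per NCCLS, 6 E. faecalis strains. Stock was 320 μg/mL in 50% water/DMSO, serially 2-fold diluted in sterile water, then 10-fold into Mueller–Hinton agar to give 16–0.03125 μg/mL final. Inocula came from MH broth cultures grown 8 h at 35 °C, adjusted to 0.5 McFarland and spotted by multipoint inoculator. Plates were read after 16 h at 35 °C.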

[8] = system: Streptococcus pneumoniae; experiment: Antibacterial activity against penicillin-resistant Streptococcus pneumoniae after 16 hrs by NCCLS agar dilution method; format: functional; in short: as §2
[9] = system: Staphylococcus epidermidis; experiment: Antibacterial activity against methicillin-resistant Staphylococcus epidermidis after 16 hrs by NCCLS agar dilution method; format: functional; in short: as §2
[10] = system: Staphylococcus epidermidis; experiment: Antibacterial activity against methicillin-sensitive Staphylococcus epidermidis after 16 hrs by NCCLS agar dilution method; format: functional; in short: as §2
[11] = system: Staphylococcus aureus; experiment: Antibacterial activity against methicillin-resistant Staphylococcus aureus after 16 hrs by NCCLS agar dilution method; format: functional; in short: as §2
[12] = system: Staphylococcus aureus; experiment: Antibacterial activity against methicillin-sensitive Staphylococcus aureus after 16 hrs by NCCLS agar dilution method; format: functional; in short: as §2
[13] = system: Rattus norvegicus; experiment: (§3) Oral bioavailability in Sprague-Dawley rat at 10 mg/kg; format: ADME, organism-based; conditions: in vivo; in short: as §1
[14] = system: Rattus norvegicus; experiment: AUC in Sprague-Dawley rat at 5.6 mg/kg, iv by LC-MS analysis; format: ADME, organism-based, Plasma; set-up: dose 5.6 mg/kg, route intravenous; conditions: in vivo; in short: as §1
[15] = system: Rattus norvegicus; experiment: (§4) AUC in Sprague-Dawley rat at 10 mg/kg, po by LC-MS analysis; format: ADME, organism-based, Plasma; set-up: dose 10 mg/kg, route oral; conditions: in vivo; in short: as §1
[16] = Elimination half life in Sprague-Dawley rat at 10 mg/kg, po by LC-MS analysis; format: ADME, organism-based; set-up: dose 10 mg/kg, route oral; conditions: in vivo, read-out: beta t1/2 (converted); in short: as §1
[17] = Elimination half life in Sprague-Dawley rat at 5.6 mg/kg, iv by LC-MS analysis; format: ADME, organism-based; set-up: dose 5.6 mg/kg, route intravenous; conditions: in vivo, read-out: beta t1/2 (converted); in short: as §1
[18] = Tmax in Sprague-Dawley rat at 10 mg/kg, po by LC-MS analysis; format: ADME, organism-based; set-up: dose 10 mg/kg, route oral; conditions: in vivo; in short: as §1
[19] = target: Voltage-gated inwardly rectifying potassium channel KCNH2 (Homo sapiens, UniProt Q12809)
Voltage-gated inwardly rectifying potassium channel KCNH2, sequence (Q12809 whole entry): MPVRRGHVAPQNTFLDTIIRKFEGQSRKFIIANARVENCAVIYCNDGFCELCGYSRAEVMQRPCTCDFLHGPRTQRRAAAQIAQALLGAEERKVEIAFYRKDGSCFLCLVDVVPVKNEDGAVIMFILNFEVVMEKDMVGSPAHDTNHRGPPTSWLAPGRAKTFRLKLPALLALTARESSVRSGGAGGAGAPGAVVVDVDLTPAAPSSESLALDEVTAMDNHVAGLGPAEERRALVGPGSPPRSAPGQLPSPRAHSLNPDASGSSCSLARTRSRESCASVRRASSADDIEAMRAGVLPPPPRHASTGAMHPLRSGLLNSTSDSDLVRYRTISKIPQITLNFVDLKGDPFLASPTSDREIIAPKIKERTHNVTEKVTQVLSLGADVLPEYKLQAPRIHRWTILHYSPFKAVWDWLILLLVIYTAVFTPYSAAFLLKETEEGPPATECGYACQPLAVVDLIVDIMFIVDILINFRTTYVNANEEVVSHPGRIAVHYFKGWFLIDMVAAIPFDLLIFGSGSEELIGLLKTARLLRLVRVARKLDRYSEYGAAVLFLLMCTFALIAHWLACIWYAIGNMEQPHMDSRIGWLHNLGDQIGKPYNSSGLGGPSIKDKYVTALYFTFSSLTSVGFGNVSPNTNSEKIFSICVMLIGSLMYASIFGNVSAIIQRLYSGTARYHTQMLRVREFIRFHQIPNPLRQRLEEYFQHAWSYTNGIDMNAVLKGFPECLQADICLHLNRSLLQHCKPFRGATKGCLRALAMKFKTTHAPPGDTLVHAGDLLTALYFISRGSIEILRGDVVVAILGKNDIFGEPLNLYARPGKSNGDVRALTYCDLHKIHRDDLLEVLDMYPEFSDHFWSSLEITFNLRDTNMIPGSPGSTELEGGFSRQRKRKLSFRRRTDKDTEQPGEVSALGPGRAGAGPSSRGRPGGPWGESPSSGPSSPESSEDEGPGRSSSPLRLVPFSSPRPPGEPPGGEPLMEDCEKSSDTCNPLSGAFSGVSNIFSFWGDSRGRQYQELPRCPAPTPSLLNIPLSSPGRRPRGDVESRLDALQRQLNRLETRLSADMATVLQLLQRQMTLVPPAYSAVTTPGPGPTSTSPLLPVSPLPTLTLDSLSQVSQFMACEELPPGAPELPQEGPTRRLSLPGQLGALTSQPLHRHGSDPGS

[20] = Elimination half life in Sprague-Dawley rat at 10 mg/kg, iv by LC-MS analysis; format: ADME, organism-based; set-up: dose 10 mg/kg, route intravenous; conditions: in vivo, read-out: beta t1/2 (converted); in short: as §1
[21] = Aqueous solubility of the compound; conditions: aqueous (not further specified)
[22] = Mean resident time in Staphylococcus aureus systemic infection mouse model at 2.5 to 20 mg/kg, iv; format: ADME, organism-based; set-up: dose 2.5-20 mg/kg, route intravenous; conditions: in vivo
[23] = system: Staphylococcus aureus; experiment: Antibacterial activity against methicillin-resistant Staphylococcus aureus ATCC 33591 infected in po dosed systemic infection mouse model administered 1 hr post infection measured after 24 hrs; format: functional; conditions: ATCC 33591, po
In short: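 Female ICR mice, 23–25 g, made neutropenic with cyclophosphamide ip, 150 mg/kg 4 days and 100 mg/kg 2 days before infection. Infected ip with about 0.5 mL of 10⁶ CFU/mL MRSA. Oral dosing 1 h post-infection at 5, 10, 20 and 40 mg/kg, with linezolid as control. ED₅₀ (dose treating 50% of infections) by Reed–Muench and Hill equation, 24 h after treatment.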

[24] = system: Staphylococcus aureus; experiment: Antibacterial activity against methicillin-sensitive Staphylococcus aureus ATCC 19636 infected in iv dosed systemic infection mouse model administered 1 hr post infection measured after 48 hrs; format: functional; conditions: ATCC 19636, iv
In short: (§5)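 Female ICR mice weighing 20–22 g, six per group, received 0.5 mL of 10⁷–10⁸ CFU/mL S. aureus intraperitoneally as a lethal systemic challenge. Dosing was oral or intravenous 1 h post-infection at 2.5, 5, 10 and 20 mg/kg, with linezolid as comparator.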

[25] = system: Staphylococcus aureus; experiment: Antibacterial activity against methicillin-sensitive Staphylococcus aureus ATCC 19636 infected in po dosed systemic infection mouse model administered 1 hr post infection measured after 48 hrs; format: functional; conditions: ATCC 19636, po; in short: as §5
[26] = as §3; format: ADME, organism-based; conditions: Sprague-Dawley, in vivo; in short: as §1
[27] = Clearance in Sprague-Dawley rat at 10 mg/kg, iv by LC-MS analysis; format: ADME, organism-based; set-up: dose 10 mg/kg, route intravenous; conditions: in vivo; in short: as §1
[28] = AUC in Sprague-Dawley rat at 10 mg/kg, iv by LC-MS analysis; format: ADME, organism-based; set-up: dose 10 mg/kg, route intravenous; conditions: plasma
In short: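 Rats dosed orally or by intravenous injection. AUC is the area under the plasma concentration–time curve. For the prodrug entries, all PK values were based on the amount of the active parent antibacterial detected, not the administered prodrug.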

[29] = as §4; format: ADME, organism-based, Plasma; set-up: dose 10 mg/kg, route oral; conditions: Sprague-Dawley, plasma; in short: as §1

O=C1OC(CO)CN1c1ccc(-c2ccc3c(c2)OC[C@H]2[C@H](CO)OC(=O)N32)cn1 (some centres not stated) gave a Cmax [1] of 332 ng/mL, an MIC [2] of 4 µg/mL (≈ 9.68 µM) and an MIC [3] of 4 µg/mL (≈ 9.68 µM). For the same compound, the MIC [4] was 4 µg/mL (≈ 9.68 µM), the MIC [5] was 8 µg/mL (≈ 19.4 µM) and the MIC [6] was 0.5 µg/mL (≈ 1.21 µM). The MIC [7] was 0.5 µg/mL (≈ 1.21 µM), the MIC [8] was 0.5 µg/mL (≈ 1.21 µM) and the MIC [9] was 0.5 µg/mL (≈ 1.21 µM). For the same compound, the MIC [10] was 0.25 µg/mL (≈ 0.605 µM), the MIC [11] was 0.5 µg/mL (≈ 1.21 µM) and the MIC [12] was 0.5 µg/mL (≈ 1.21 µM). For the same compound, the F [13] was 27.5%, the AUC [14] was 2800 ng·h/mL and the AUC [15] was 1491 ng·h/mL. It also gave a half-life [16] of 2.25 h, a half-life [17] of 1.08 h and a Tmax [18] of 0.38 h. The IC50 [19] was greater than 40 µM.

With CN1C[C@@H](c2ccc(-c3ccc4c(c3)OC[C@H]3[C@H](COP(=O)([O-])[O-])OC(=O)N43)cn2)OC1=O.[Na+].[Na+] the half-life [20] was 4.88 h, the Cmax [1] was 524 ng/mL and the solubility [21] was 227 mg/mL. It also gave an MRT [22] of 1.25 h, an ED50 [23] of 5 mg/kg and an ED50 [24] of 14.2 mg/kg. The ED50 [25] was 6.65 mg/kg, the bioavailability [26] was 52.5% and the clearance [27] was 40.3 mL/min/kg. For the same compound, the AUC [28] was 3160 ng·h/mL, the AUC [29] was 1660 ng·h/mL and the half-life [16] was 4.61 h. It also gave a Tmax [18] of 0.44 h.
